According to ChEMBL document CHEMBL1122148, “Affinity therapeutics. 1. Selective incorporation of 2-thiouracil derivatives in murine melanomas. Cytostatic activity of 2-thiouracil arotinoids, 2-thiouracil retinoids, arotinoids, and retinoids” (1982):

What was measured:
[1] = test system: S91; experiment: Growth inhibition of Cloudman S91 Melanoma cells at 1 uM drug concentration; values are per cent of control; conditions: Mus musculus
[2] = test system: S91; experiment: Growth inhibition of Cloudman S91 Melanoma cells at 10 uM drug concentration; values are per cent of control; conditions: Mus musculus
[3] = test system: Mus musculus; experiment: Harding Passey melanoma tumor and organ incorporation of radioactivity 48 hr after 2.2 microCi dose injected intramuscularly in mouse eye; assay type: functional
Procedure, shortened: (§1)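 Harding Passey melanoma tissue (strongly melanized) was minced, and the brei was implanted subcutaneously into the right flank of DBA/2 mice. Tumors reached about 6×7 mm by 2 weeks. The ³⁵S-labelled thiouracil was injected intramuscularly into the right thigh, and animals were killed 48 h later. Four samples were taken per tumor and one per organ. Tissue was solubilized at 37 °C for 16 h, bleached, and scintillation-counted. Results are radioactivity per mg wet weight.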

[4] = test system: Mus musculus; experiment: Cloudman S 91 melanoma tumor and organ incorporation of radioactivity 48 h after 2.2 microCi dose injected intramuscularly in mouse eye; assay type: functional
Procedure, shortened: (§2)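 Cloudman S 91 cells in culture (3×10^6) were implanted subcutaneously into the right flank of DBA/2 mice. After 2 weeks the tumors were about 6×7 mm. The ³⁵S-labelled thiouracil was given intramuscularly into the right thigh, and mice were killed 48 h later. Four samples were taken per tumor and one per organ. Tissue was solubilized at 37 °C for 16 h, bleached, and counted by liquid scintillation. Results are radioactivity per mg wet weight.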

[5] = test system: Mus musculus; experiment: Cloudman S 91 melanoma tumor and organ incorporation of radioactivity 48 hr after 2.2 microCi dose injected intramuscularly in mouse kidney; assay type: functional
Procedure, shortened: as §2

[6] = test system: Mus musculus; experiment: Harding Passey melanoma tumor and organ incorporation of radioactivity 48 hr after 2.2 microCi dose injected intramuscularly in mouse kidney; assay type: functional
Procedure, shortened: as §1

[7] = test system: Mus musculus; experiment: Harding Passey melanoma tumor and organ incorporation of radioactivity 48 hr after 2.2 microCi dose injected intramuscularly in mouse liver; assay type: functional
Procedure, shortened: as §1

[8] = test system: Mus musculus; experiment: Harding Passey melanoma tumor and organ incorporation of radioactivity 48 hr after 2.2 microCi dose injected intramuscularly in mouse lung; assay type: functional
Procedure, shortened: as §1

[9] = test system: Mus musculus; experiment: Harding Passey melanoma tumor and organ incorporation of radioactivity 48 hr after 2.2 microCi dose injected intramuscularly in mouse spleen; assay type: functional
Procedure, shortened: as §1

[10] = test system: Mus musculus; experiment: Cloudman S 91 melanoma tumor and organ incorporation of radioactivity 48 hr after 2.2 microCi dose injected intramuscularly in mouse liver; assay type: functional
Procedure, shortened: as §2

[11] = test system: Mus musculus; experiment: Cloudman S 91 melanoma tumor and organ incorporation of radioactivity 48 hr after 2.2 microCi dose injected intramuscularly in mouse lung; assay type: functional
Procedure, shortened: as §2

[12] = test system: Mus musculus; experiment: Cloudman S 91 melanoma tumor and organ incorporation of radioactivity 48 hr after 2.2 microCi dose injected intramuscularly in mouse spleen; assay type: functional
Procedure, shortened: as §2

[13] = test system: Mus musculus; experiment: Cloudman S 91 melanoma tumor and organ incorporation of radioactivity 48 hr after 2.2 microCi dose injected intramuscularly in mouse tumor; assay type: functional
Procedure, shortened: as §2

[14] = test system: Mus musculus; experiment: Harding Passey melanoma tumor and organ incorporation of radioactivity 48 hr after 2.2 microCi dose injected intramuscularly in mouse tumor; assay type: functional
Procedure, shortened: as §1

[15] = test system: Mus musculus; experiment: Cloudman S 91 melanoma tumor and organ incorporation of radioactivity 48 hr after 1.4 microCi dose injected intramuscularly in mouse eye; assay type: functional
Procedure, shortened: as §2

[16] = test system: Mus musculus; experiment: Cloudman S 91 melanoma tumor and organ incorporation of radioactivity 48 hr after 1.4 microCi dose injected intramuscularly in mouse kidney; assay type: functional
Procedure, shortened: as §2

[17] = test system: Mus musculus; experiment: Cloudman S 91 melanoma tumor and organ incorporation of radioactivity 48 hr after 1.4 microCi dose injected intramuscularly in mouse liver; assay type: functional
Procedure, shortened: as §2

[18] = test system: Mus musculus; experiment: Cloudman S 91 melanoma tumor and organ incorporation of radioactivity 48 h after 1.4 microCi dose injected intramuscularly in mouse lung; assay type: functional
Procedure, shortened: as §2

[19] = test system: Mus musculus; experiment: Cloudman S 91 melanoma tumor and organ incorporation of radioactivity 48 hr after 1.4 microCi dose injected intramuscularly in mouse spleen; assay type: functional
Procedure, shortened: as §2

[20] = test system: Mus musculus; experiment: Harding Passey melanoma tumor and organ incorporation of radioactivity 48 hr after 1.4 microCi dose injected intramuscularly in mouse tumor; assay type: functional
Procedure, shortened: as §1

[21] = test system: Mus musculus; experiment: Cloudman S 91 melanoma tumor and organ incorporation of radioactivity 48 hr after 1.4 microCi dose injected intramuscularly in mouse tumor; assay type: functional
Procedure, shortened: as §2

[22] = test system: Mus musculus; experiment: Harding Passey melanoma tumor and organ incorporation of radioactivity 48 hr after 1.4 microCi dose injected intramuscularly in mouse eye; assay type: functional
Procedure, shortened: as §1

[23] = test system: Mus musculus; experiment: Harding Passey melanoma tumor and organ incorporation of radioactivity 48 hr after 1.4 microCi dose injected intramuscularly in mouse kidney; assay type: functional
Procedure, shortened: as §1

[24] = test system: Mus musculus; experiment: Harding Passey melanoma tumor and organ incorporation of radioactivity 48 hr after 1.4 microCi dose injected intramuscularly in mouse liver; assay type: functional
Procedure, shortened: as §1

[25] = test system: Mus musculus; experiment: Harding Passey melanoma tumor and organ incorporation of radioactivity 48 hr after 1.4 microCi dose injected intramuscularly in mouse lung; assay type: functional
Procedure, shortened: as §1

[26] = test system: Mus musculus; experiment: Harding Passey melanoma tumor and organ incorporation of radioactivity 48 hr after 1.4 microCi dose injected intramuscularly in mouse spleen; assay type: functional
Procedure, shortened: as §1

[27] = test system: Mus musculus; experiment: Harding Passey melanoma tumor and organ incorporation of radioactivity 48 hr after 5.1 microCi dose injected intramuscularly in mouse spleen; assay type: functional
Procedure, shortened: as §1

[28] = test system: Mus musculus; experiment: Harding Passey melanoma tumor and organ incorporation of radioactivity 48 hr after 5.1 microCi dose injected intramuscularly in mouse tumor; assay type: functional
Procedure, shortened: as §1

[29] = test system: Mus musculus; experiment: Harding Passey melanoma tumor and organ incorporation of radioactivity 48 hr after 5.1 microCi dose injected intramuscularly in mouse kidney; assay type: functional
Procedure, shortened: as §1

[30] = test system: Mus musculus; experiment: Harding Passey melanoma tumor and organ incorporation of radioactivity 48 hr after 5.1 microCi dose injected intramuscularly in mouse liver; assay type: functional
Procedure, shortened: as §1

[31] = test system: Mus musculus; experiment: Harding Passey melanoma tumor and organ incorporation of radioactivity 48 hr after 5.1 microCi dose injected intramuscularly in mouse eye; assay type: functional
Procedure, shortened: as §1

[32] = test system: Mus musculus; experiment: Harding Passey melanoma tumor and organ incorporation of radioactivity 48 hr after 5.1 microCi dose injected intramuscularly in mouse lung; assay type: functional
Procedure, shortened: as §1

| SMILES | level, % of control at 1 µM [1] | level, % of control at 10 µM [2] | also measured |
| --- | --- | --- | --- |
| N#CSCCCCc1cnc(S)nc1O | 93% | 100% |  |
| O=Cc1ccc(C(=O)OCCCCc2cnc(S)nc2O)cc1 | 118% | 98% |  |
| C/C=C/C=C/C(=O)OCCCCc1cnc(S)nc1O | 139% | 94% |  |
| OCCCCc1cnc(S)nc1O | 81% | 82% | Activity [3]: 2.6 c.p.m. min-1 mg-1; Activity [4]: 2.7 c.p.m. min-1 mg-1; Activity [5]: 8 c.p.m. min-1 mg-1; Activity [6]: 26.1 c.p.m. min-1 mg-1; Activity [7]: 8.8 c.p.m. min-1 mg-1; Activity [8]: 4 c.p.m. min-1 mg-1; Activity [9]: 1.5 c.p.m. min-1 mg-1; Activity [10]: 6.1 c.p.m. min-1 mg-1; Activity [11]: 3 c.p.m. min-1 mg-1; Activity [12]: 1.5 c.p.m. min-1 mg-1; Activity [13]: 7.6 c.p.m. min-1 mg-1; Activity [14]: 24.8 c.p.m. min-1 mg-1 |
| O=C1CCCC/C1=C/CCCc1cnc(S)nc1O | 87% | 89% |  |
| CC(=O)OCCCCc1cnc(S)nc1O | 90% | 94% |  |
| CCOC(=O)c1ccc(/C=C(\C)c2ccc3c(c2)CCCC3)cc1 | 81% | 97% |  |
| C/C(=C\c1ccc(C(=O)OCCCCc2cnc(S)nc2O)cc1)c1ccc2c(c1)CCCC2 | 78% | 103% | Activity [15]: 1.8 c.p.m. min-1 mg-1; Activity [16]: 4.5 c.p.m. min-1 mg-1; Activity [17]: 6.1 c.p.m. min-1 mg-1; Activity [18]: 3.2 c.p.m. min-1 mg-1; Activity [19]: 1.7 c.p.m. min-1 mg-1; Activity [20]: 10.6 c.p.m. min-1 mg-1; Activity [21]: 4.4 c.p.m. min-1 mg-1; Activity [22]: 1.9 c.p.m. min-1 mg-1; Activity [23]: 6.6 c.p.m. min-1 mg-1; Activity [24]: 9.9 c.p.m. min-1 mg-1; Activity [25]: 3.7 c.p.m. min-1 mg-1; Activity [26]: 1.2 c.p.m. min-1 mg-1 |
| O=Cc1ccc(C(=O)OCCc2cnc(S)nc2O)cc1 | 82% | 83% |  |
| C/C(=C\c1ccc(C(=O)OCCCCc2cnc(S)nc2O)cc1)c1ccc2c(c1)C(C)(C)CCC2(C)C | 146% | 84% |  |
| CC1=C(/C=C/C(C)=C/C=C/C(C)=C/C(=O)OCCCCc2cnc(S)nc2O)C(C)(C)CCC1 | 73% |  |  |
| C/C(=C\c1ccc(C(=O)O)cc1)c1ccc2c(c1)C(C)(C)CCC2(C)C | 122% | 98% |  |
| CC(O)Cc1cnc(S)nc1O (configuration not stated) | 134% | 106% |  |
| Oc1nc(S)ncc1CCCCBr | 109% | 100% |  |
| CCOC(=O)c1ccc(/C=C(\C)c2ccc3c(c2)C(C)(C)CCC3(C)C)cc1 [AROTINOID] | 134% | 98% |  |
| O=c1cc[nH]c(=S)[nH]1 [THIOURACIL] | 97% | 97% | Activity [27]: 2.7 c.p.m. min-1 mg-1; Activity [28]: 153.3 c.p.m. min-1 mg-1; Activity [29]: 22.3 c.p.m. min-1 mg-1; Activity [30]: 20.5 c.p.m. min-1 mg-1; Activity [31]: 23.1 c.p.m. min-1 mg-1; Activity [32]: 4.7 c.p.m. min-1 mg-1 |
| CC1=C(/C=C/C(C)=C/C=C/C(C)=C/C(=O)O)C(C)(C)CCC1 [TRETINOIN] | 11% |  |  |
